Results on 20 compounds are retold here after ChEMBL document CHEMBL4431313, “Inhibition of Plasmodium falciparum Hsp90 Contributes to the Antimalarial Activities of Aminoalcohol-carbazoles” (J Med Chem, 2016).

The test system of one experiment is L6. Description: Cytotoxicity against rat L6 cells after 72 hrs by alamar blue assay. The experiment is classed as cell-based. The note with it: L6, 72 h. Background: The colour change of resazurin is a common sign of viable cells or microbes.
Experiment [1] deals with T1, HSP90 (Plasmodium falciparum 3D7) (UniProt Q8IL32).
T1 sequence (whole entry): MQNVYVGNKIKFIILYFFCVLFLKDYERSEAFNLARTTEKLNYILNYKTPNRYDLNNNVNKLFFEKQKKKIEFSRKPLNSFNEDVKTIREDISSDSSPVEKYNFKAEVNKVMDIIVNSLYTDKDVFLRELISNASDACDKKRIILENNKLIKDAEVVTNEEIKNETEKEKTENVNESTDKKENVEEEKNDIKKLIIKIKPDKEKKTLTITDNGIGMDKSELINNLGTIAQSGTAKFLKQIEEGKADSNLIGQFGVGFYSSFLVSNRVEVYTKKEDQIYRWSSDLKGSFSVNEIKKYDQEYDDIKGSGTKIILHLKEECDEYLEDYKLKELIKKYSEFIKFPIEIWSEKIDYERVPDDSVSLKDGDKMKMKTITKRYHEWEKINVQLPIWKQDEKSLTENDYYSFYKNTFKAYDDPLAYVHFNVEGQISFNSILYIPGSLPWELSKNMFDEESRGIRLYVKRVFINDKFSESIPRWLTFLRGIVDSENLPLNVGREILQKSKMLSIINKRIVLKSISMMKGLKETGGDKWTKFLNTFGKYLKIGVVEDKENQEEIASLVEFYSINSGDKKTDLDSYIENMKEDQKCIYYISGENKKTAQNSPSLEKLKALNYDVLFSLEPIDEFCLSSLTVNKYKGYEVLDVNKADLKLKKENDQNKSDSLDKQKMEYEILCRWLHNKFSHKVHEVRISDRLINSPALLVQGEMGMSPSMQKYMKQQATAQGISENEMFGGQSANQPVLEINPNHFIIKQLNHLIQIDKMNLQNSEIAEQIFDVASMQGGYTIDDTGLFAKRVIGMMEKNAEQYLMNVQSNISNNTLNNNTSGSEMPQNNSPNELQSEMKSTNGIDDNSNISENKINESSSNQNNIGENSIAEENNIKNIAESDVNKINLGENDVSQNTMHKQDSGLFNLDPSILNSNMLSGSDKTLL
The experiment is described as follows: Binding affinity to recombinant Plasmodium falciparum Hsp90 expressed in Escherichia coli BL21(DE3) pLysS assessed as thermophoresis shift at 50 uM by microscale thermophoresis assay. The gist of the method:
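Microscale thermophoresis with fluorescently labeled PfHsp90: ligand-induced change in the protein's movement along a temperature gradient. Each compound tested at a fixed 50 μM. Compounds were held as 10 mM stocks in 100% DMSO at -20 °C.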
On the technique in general: MST reads how a fluorescent partner responds to local heating, with and without ligand.

For experiment [2], the system named is Plasmodium falciparum. The experiment is described as follows: Antimalarial activity against Plasmodium falciparum NF54 infected in human erythrocytes assessed as [3H]-hypoxanthine incorporation by scintillation counting analysis. The experiment is classed as functional, organism-based. The gist of the method:
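NF54 parasites grown in human erythrocytes in RPMI 1640 with 0.5% ALBUMAX II, 25 mM Hepes, 25 mM NaHCO3 (pH 7.3), 0.36 mM hypoxanthine and 100 μg/mL neomycin, at 37 °C under 3% O2/4% CO2/93% N2, humidified. IC50 derived in vitro from [3H]hypoxanthine incorporation. Compounds held as 10 mM DMSO stocks at -20 °C.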

A further experiment addresses Heat shock protein 90 (Plasmodium falciparum, UniProt Q8IC05). Description: Binding affinity to recombinant Plasmodium falciparum Hsp90 expressed in Escherichia coli BL21(DE3) pLysS by microscale thermophoresis assay.
Experiment [3] has as its system Plasmodium falciparum. The experiment is described as follows: (§1) Binding affinity to recombinant Plasmodium falciparum Hsp90 ISG-LGA mutant expressed in Escherichia coli BL21(DE3) pLysS by microscale thermophoresis assay.
Experiment [4] addresses Heat shock protein HSP 90-beta (Homo sapiens) (UniProt P08238). Description: Binding affinity to recombinant human Hsp90 beta expressed in Escherichia coli BL21(DE3) pLysS by microscale thermophoresis assay.
The test system of experiment [5] is Plasmodium falciparum. The experiment is described as follows: Antimalarial activity against Plasmodium falciparum K1 infected in human erythrocytes after 72 hrs by DAPI staining-based confocal imaging system. The experiment is classed as functional, organism-based. The note with it: K1, 72 h.
In experiment [6] the test system is Plasmodium falciparum. The experiment is described as follows: Antimalarial activity against Plasmodium falciparum 3D7 infected in human erythrocytes after 72 hrs by DAPI staining-based confocal imaging system. The experiment is classed as functional, organism-based. The note with it: 3D7, 72 h.
Experiment [7] in a line: as §1.

Each structure is given as a SMILES string. The source made the active and inactive calls. The calls are words filed in the database; no cut-off is given here.

Sequence of Heat shock protein 90 (Q8IC05 1-745): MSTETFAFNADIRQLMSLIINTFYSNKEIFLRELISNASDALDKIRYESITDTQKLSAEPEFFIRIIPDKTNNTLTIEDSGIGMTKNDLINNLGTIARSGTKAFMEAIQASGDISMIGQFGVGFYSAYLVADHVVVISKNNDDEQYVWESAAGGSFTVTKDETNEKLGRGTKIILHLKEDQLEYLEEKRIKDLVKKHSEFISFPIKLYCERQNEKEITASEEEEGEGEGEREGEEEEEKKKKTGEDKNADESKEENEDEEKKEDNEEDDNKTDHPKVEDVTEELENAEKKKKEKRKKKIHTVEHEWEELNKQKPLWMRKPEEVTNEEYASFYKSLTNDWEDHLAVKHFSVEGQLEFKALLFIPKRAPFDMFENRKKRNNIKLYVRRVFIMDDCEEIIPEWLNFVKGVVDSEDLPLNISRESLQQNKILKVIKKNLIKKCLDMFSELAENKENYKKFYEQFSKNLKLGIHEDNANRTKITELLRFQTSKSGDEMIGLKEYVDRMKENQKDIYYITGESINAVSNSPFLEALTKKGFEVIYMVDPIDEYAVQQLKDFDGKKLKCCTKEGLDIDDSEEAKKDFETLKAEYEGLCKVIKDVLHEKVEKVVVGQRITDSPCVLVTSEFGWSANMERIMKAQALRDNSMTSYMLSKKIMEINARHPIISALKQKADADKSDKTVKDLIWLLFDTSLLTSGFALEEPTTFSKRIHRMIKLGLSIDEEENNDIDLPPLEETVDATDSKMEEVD
Sequence of Heat shock protein HSP 90-beta (Homo sapiens) (P08238 whole entry): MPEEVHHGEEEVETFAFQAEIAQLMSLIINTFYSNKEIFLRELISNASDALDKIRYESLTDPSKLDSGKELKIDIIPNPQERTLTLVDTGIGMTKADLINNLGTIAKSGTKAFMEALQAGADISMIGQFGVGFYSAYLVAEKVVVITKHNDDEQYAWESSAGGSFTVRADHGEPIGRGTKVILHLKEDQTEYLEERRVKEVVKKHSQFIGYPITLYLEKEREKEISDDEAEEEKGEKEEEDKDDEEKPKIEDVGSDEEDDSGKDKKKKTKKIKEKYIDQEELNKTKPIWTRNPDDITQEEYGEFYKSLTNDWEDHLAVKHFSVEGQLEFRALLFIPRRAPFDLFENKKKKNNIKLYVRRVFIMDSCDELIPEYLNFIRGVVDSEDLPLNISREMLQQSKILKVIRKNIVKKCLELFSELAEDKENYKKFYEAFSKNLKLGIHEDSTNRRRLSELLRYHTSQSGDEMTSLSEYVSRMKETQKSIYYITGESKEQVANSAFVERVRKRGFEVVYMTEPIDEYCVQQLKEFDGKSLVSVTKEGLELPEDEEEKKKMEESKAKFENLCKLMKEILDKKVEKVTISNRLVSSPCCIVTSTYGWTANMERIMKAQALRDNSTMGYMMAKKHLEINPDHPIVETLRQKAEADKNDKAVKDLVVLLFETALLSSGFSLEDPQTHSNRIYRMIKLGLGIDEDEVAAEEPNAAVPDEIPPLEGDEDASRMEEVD

As a reminder, the IC50 is the concentration that gives 50% inhibition. `CC(C)(C)NCC(O)Cn1c2ccccc2c2ccccc21` (centres undefined): the IC50 worked out at 7.21 µM in the experiment with L6 and 2.08 µM with Plasmodium falciparum [2]. Further, the Activity in [1] was 0.725 U.

As to `CN(C)CC(O)Cn1c2ccc(Br)cc2c2cc(Br)ccc21` (centres undefined), the IC50 with L6 was 3.66 µM; in the experiment on Plasmodium falciparum [2], 1.67 µM. Moreover, the Activity in experiment [1] came out at 0.41 U.

In the case of `OC(CNC1CCCCC1)Cn1c2ccccc2c2ccccc21` (centres undefined), the IC50 in the experiment with L6 is 3.67 µM; in the experiment with Plasmodium falciparum [2], 0.162 µM. Further, the Activity in experiment [1] turned out to be 1.49 U.

For the compound `OC(CN1CCCCCC1)Cn1c2ccccc2c2ccccc21` (centres undefined), the IC50 in the experiment on L6 came out at 6.85 µM; in the experiment with Plasmodium falciparum [2], 7.79 µM. For the same compound, the Activity in experiment [1] was 1.11 U.

In the case of `OC(CN1CCN(Cc2ccccc2)CC1)Cn1c2ccccc2c2ccccc21` (centres undefined), the IC50 was 10.8 µM in the experiment on L6 and 0.994 µM in the experiment with Plasmodium falciparum [2]. Further, in [1], the Activity was found to be 6.68 U.

For the compound `CCC(CC)NCC(O)Cn1c2ccccc2c2ccccc21` (centres undefined), the IC50 with L6 stood at 7.38 µM; in the experiment with Plasmodium falciparum [2] it was 12.7 µM. In experiment [1], the Activity was found to be 0.24 U.

Regarding `CCC(C)NCC(O)Cn1c2ccc(Cl)cc2c2cc(Cl)ccc21` (centres undefined), the IC50 in the experiment on L6 came to 0.975 µM; in the experiment with Plasmodium falciparum [2] it was 1.56 µM. For the same compound, the Activity in experiment [1] stood at 3.85 U.

Turning to `CC(C)(CO)NCC(O)Cn1c2ccccc2c2ccccc21` (centres undefined), the IC50 in the experiment on L6 was found to be 6.22 µM; with Plasmodium falciparum [2] it was 10.1 µM. In addition, the Activity in experiment [1] was determined as 0.49 U.

Usually Kd stands for the constant that tells how readily two partners part at equilibrium. In the case of `OC(CN1CCN(Cc2ccccc2)CC1)Cn1c2ccc(Cl)cc2c2cc(Cl)ccc21` (centres undefined), on Heat shock protein 90, the Kd was found to be 28.1 µM. In addition, the IC50 in the experiment with L6 is 3.6 µM; with Plasmodium falciparum [2], 0.082 µM. Besides, the Activity in experiment [1] worked out at 6.41 U. Also, the result (in the experiment on Plasmodium falciparum [3]; in [4]) was inactive.

With `OC(CNC1CCCCC1)Cn1c2ccc(Cl)cc2c2cc(Cl)ccc21` (centres undefined), the IC50 in the experiment on L6 was 3.34 µM; in the experiment on Plasmodium falciparum [2] it was 0.086 µM. Besides, the Activity in experiment [1] was 5.88 U.

As for `CC(C)NCC(O)Cn1c2ccc(Cl)cc2c2cc(Cl)ccc21` (centres undefined), the IC50 with Plasmodium falciparum [5] was 0.48 to 1.8 µM; in the experiment with Plasmodium falciparum [6] it was 0.48 to 1.8 µM; in the experiment on L6 it was 2.61 µM; in the experiment with Plasmodium falciparum [2], 0.07 to 0.082 µM. Besides, the Activity in experiment [1] turned out to be 8.38 U.

For the compound `COC1=C2C[C@@H](C)C[C@H](OC)[C@H](O)[C@@H](C)/C=C(\C)[C@H](OC(N)=O)[C@@H](OC)/C=C\C=C(/C)C(=O)NC(=CC1=O)C2=O` [GELDANAMYCIN], in [7], the Kd was determined as 0.51 µM.

For `O=C(c1ccccc1)N1CCN(CC(O)Cn2c3ccc(Cl)cc3c3cc(Cl)ccc32)CC1` (centres undefined), the Kd on Heat shock protein 90 worked out at 25.6 µM. In addition, the values for the IC50 in the experiment with L6 and in the experiment on Plasmodium falciparum [2] were 9.72 µM and 1.13 µM, respectively. The Activity in experiment [1] is 6.71 U.

For `OC(CN1CCOCC1)Cn1c2ccc(Cl)cc2c2cc(Cl)ccc21` (centres undefined), the IC50 with L6 was determined as 9.72 µM; with Plasmodium falciparum [2], 1.23 µM. The Activity in [1] stood at 8.19 U.

For `CC(C)NCC(O)Cn1c2ccccc2c2ccccc21` (centres undefined), the IC50 turned out to be 26.5 µM with L6 and 1.44 µM with Plasmodium falciparum [2]. Besides, in [1], the Activity came out at 2.71 U.

As for `OC(CN1CCN(Cc2ccccc2)CC1)Cn1c2ccc(Br)cc2c2cc(Br)ccc21` (centres undefined), the IC50 worked out at 3.67 µM in the experiment with L6 and 0.095 µM with Plasmodium falciparum [2]. Further, the Activity in [1] came out at 6.64 U.

With `CC1CCCC(C)N1CC(O)Cn1c2ccccc2c2ccccc21` (centres undefined), the results for the IC50 in the experiment with L6 and in the experiment on Plasmodium falciparum [2] were 37.7 µM and 4.97 µM, respectively. For the same compound, in experiment [1], the Activity stood at 0.6 U.

In the case of `OC(CN1CCOCC1)Cn1c2ccc(Br)cc2c2cc(Br)ccc21` (centres undefined), the IC50 with L6 came to 11.6 µM; in the experiment on Plasmodium falciparum [2] it was 2.08 µM. For the same compound, the Activity in experiment [1] worked out at 6.87 U.

In the case of `O=C(c1ccccc1)N1CCN(CC(O)Cn2c3ccccc3c3ccccc32)CC1` (centres undefined), the IC50 was 25.2 µM in the experiment on L6 and 14.9 µM in the experiment with Plasmodium falciparum [2]. Moreover, the Activity in [1] worked out at 3.33 U.

With `O=C(c1ccccc1)N1CCN(CC(O)Cn2c3ccc(Br)cc3c3cc(Br)ccc32)CC1` (centres undefined), the IC50 in the experiment on L6 turned out to be 10.2 µM; with Plasmodium falciparum [2] it was 2.34 µM. In addition, the Activity in experiment [1] worked out at 6.95 U.
